Rows were chosen to be rich in hits. Some 3.1% of all compounds tested hit in one or more screens of this group.
KCNQ1 act: potentiators or activators of KCNQ1 channel, primary screen, cell-based, thallium flux, high-throughput | B-score at 10 µM | Potassium voltage-gated channel subfamily KQT member 1 (Homo sapiens), P51787 | hit rate 0.35% among 310,000 | CHO-K1 KCNQ1, thallium flux FluxOR fluorescence; hits give high values | AID 2648, 2010;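 active = fluorescence ratio B-score, a plate-corrected score, at least three library SD, with initial intensity B-score within 5 SD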
Target sequence (P51787 whole entry, looked up): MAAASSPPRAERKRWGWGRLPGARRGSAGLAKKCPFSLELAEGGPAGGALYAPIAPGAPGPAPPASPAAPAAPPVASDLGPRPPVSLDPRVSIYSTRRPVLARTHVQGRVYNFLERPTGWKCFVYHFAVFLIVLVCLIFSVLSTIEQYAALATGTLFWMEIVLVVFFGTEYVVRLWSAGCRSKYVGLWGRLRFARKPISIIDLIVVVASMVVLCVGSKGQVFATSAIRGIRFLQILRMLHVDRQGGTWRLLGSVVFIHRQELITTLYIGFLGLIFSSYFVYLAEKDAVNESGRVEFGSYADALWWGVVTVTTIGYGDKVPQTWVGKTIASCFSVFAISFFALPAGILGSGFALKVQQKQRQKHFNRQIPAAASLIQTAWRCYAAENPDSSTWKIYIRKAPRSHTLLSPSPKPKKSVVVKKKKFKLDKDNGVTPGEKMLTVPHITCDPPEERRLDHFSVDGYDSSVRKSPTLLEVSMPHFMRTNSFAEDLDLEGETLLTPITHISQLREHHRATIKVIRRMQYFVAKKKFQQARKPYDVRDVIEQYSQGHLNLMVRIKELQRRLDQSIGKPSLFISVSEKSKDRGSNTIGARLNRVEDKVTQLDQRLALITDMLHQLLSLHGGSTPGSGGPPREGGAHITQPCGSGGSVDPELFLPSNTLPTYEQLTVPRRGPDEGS
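Schedule – 37 °C overnight plating, 90-min dark dye load, 20-min compound pretreatment · System – stable KCNQ1 CHO-K1 line · Probe or stimulus – thallium- and potassium-containing depolarizing buffer · Measured by – kinetic FluxOR fluorescence, 10 s baseline plus 110 s post-stimulus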
KCNK9 block: KCNK9 potassium channel inhibitors, primary screen, HEK293 cells, thallium flux. AID 488922, 2010. FluxOR thallium flux fluorescence; hits give low values. hit rate 1.2% among 310,000. B-score at 10 µM;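 active = ratio B-score over 3 SD below the library mean, with starting fluorescence within 5 SD of its mean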;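 note: negative B-score means less thallium flux so channel inhibition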
hERG rescue: hERG rescue from dofetilide block, primary screen, cell-based, CHO-hERG, FluxOR thallium flux, dofetilide IC70; Voltage-gated inwardly rectifying potassium channel KCNH2 (Homo sapiens), Q12809; dofetilide IC70 present; activation (rescue from dofetilide block), less the hit threshold, % at 10 µM; hit rate 0.51% among 310,000; AID 1511, 2009;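 active = activation above the mean of controls blocked by dofetilide plus 5 SD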;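 note: thallium influx through hERG after potassium depolarization seen as dye fluorescence rise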
KCNQ1 block: inhibitors of human KCNQ1 channel, primary screen, cell-based, thallium flux, high-throughput. Potassium voltage-gated channel subfamily KQT member 1 (Homo sapiens), P51787. CHO-K1 KCNQ1, FluxOR thallium flux fluorescence; hits give high values. B-score at 10 µM. hit rate 1.3% among 310,000;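 active = compounds whose thallium flux B-score, printed positive for inhibition, exceeds three library SD while starting fluorescence stays within three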;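 note: channel opened by potassium depolarization with thallium stimulus after 20 min compound exposure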
KCNK3 inh: human KCNK3 channel inhibitors, primary screen, CHO cells, FluxOR thallium flux, B-score; FluxOR fluorescence; hits give low values; B-score at 10 µM; hit rate 0.84% among 340,000;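 active = B-score under library mean minus 4 SD, starting fluorescence ratio at most library mean plus 5 SD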;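 note: more negative B-score means stronger inhibition of thallium flux through KCNK3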
KCNK9 inh conf: KCNK9 potassium channel inhibitors, confirmation, HEK293 cells, thallium flux, duplicate; shares compounds with KCNK9 block; FluxOR thallium flux fluorescence; inhibition, % at 10 µM; hit rate 43% among 4,900;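 active = thallium signal inhibited by more than 5 SD of the compound-free buffer control wells, on both duplicate plates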;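 note: 0% = assay buffer control wells without compound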
Kir21 sel: mouse Kir2.1 channel inhibition, confirmation, selectivity assay for KCNK9 modulator project, cell-based, HEK293, thallium flux; inhibition, % at 10 µM; Kir2.1 cells, FluxOR thallium flux fluorescence; shares compounds with KCNK9 block; hit rate 4% among 4,900;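 active = thallium signal drop more than 5 SD beyond the mean of the no-compound control wells, seen in both duplicate plates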;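 note: signal is fluorescence rise after thallium addition divided by baseline fluorescence; plate controls were assay buffer only for no effect and full block by chlorpromazine control for full effect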
KCNK9 uninduced: thallium flux in non-induced HEK293 cells, confirmation, counter-screen for KCNK9 inhibitor project, cell-based, second counter screen, non-induced KCNK9-HEK293; shares compounds with KCNK9 block; FluxOR thallium flux; inhibition, % at 10 µM; hit rate 40% among 4,900; AID 492997, 2010;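 active = thallium signal drop beyond 5 SD of the untreated control mean, on both duplicate plates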;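 note: plate controls were buffer only IC0 wells for no effect and SID17386958 at its maximal inhibitory level for full effect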
Starred values were filed as active, the others as inactive; i = inactive; x = no result given.

SMILES	KCNQ1 act	KCNK9 block	hERG rescue	KCNQ1 block	KCNK3 inh	KCNK9 inh conf	Kir21 sel	KCNK9 uninduced
COC(=O)c1cccc(NC(=O)CC2C(=O)NCCN2C(=O)c2ccc(F)cc2F)c1 (centres undefined)	i	i	-6	i	i	x	x	x
COc1cc(CNCCCN2CCOCC2)ccc1OCC(=O)NC(C)(C)C	i	i	2	i	i	x	x	x
CC(C)N(C)CCOC(=O)C1COc2ccccc2O1 (centres undefined)	i	i	-12	i	i	x	x	x
CC(C)[C@H](NC(N)=O)C(=O)Nc1ccc(F)c(Cl)c1	i	i	-15	i	i	x	x	x
CCN(CC)C(=O)CSc1nc(-c2cccs2)cc(-c2cccs2)c1C#N	i	-9.8*	-21	i	i	62%*	i	68%*
CC1(C)Cc2ccccc2C(N/N=C/c2ccc([N+](=O)[O-])cc2)=N1	i	i	4	i	i	x	x	x
O=C(c1cc(COc2c(F)cccc2F)on1)N1CCC(c2ccccc2F)C1 (centres undefined)	i	i	-14	i	i	i	i	i
CCOC(=O)C1(Cc2cccc(OC)c2)CCN(Cc2cnc(C)s2)CC1	i	i	-6	i	i	x	x	x
O=C(Nc1ccc(F)cc1F)Nc1sccc1-c1nc2ccccc2s1	i	-11*	-12	i	i	50%*	i	26%*
Cc1ccc(C)c(NS(=O)(=O)c2cc(C(=O)NCC3CCCO3)ccc2C)c1 (centres undefined)	i	i	-9	i	i	x	x	x
Cc1c(C(=O)c2ccc(Cl)cc2Cl)cnc2cc3c(cc12)OCO3	i	-16*	-11	i	i	62%*	i	30%*
COc1ccccc1NC(=O)/C(=C/c1cccc([N+](=O)[O-])c1)c1ccccc1	i	-8.6*	-10	6*	i	54%*	i	38%*
Cc1ccc(CN(C)C(=O)c2cc(COc3cccc(C(F)(F)F)c3)on2)o1	i	i	-13	i	i	i	i	32%*
COCc1ccc(C(=O)N2CCCC(Nc3ccc(C(C)C)cc3)C2)s1 (centres undefined)	i	i	-6	i	i	i	i	i
COc1ccc(C(=O)N2CCC(C(=O)NC3CC3)CC2)cc1	i	i	-2	i	i	x	x	x
COc1ccccc1-c1nc(C#N)c(N2CCN(C(c3ccccc3)c3ccccc3)CC2)o1	i	i	-6	i	i	x	x	x
Cc1cc(C(=O)N2CCCC(N3CCN(c4cccc(C(F)(F)F)c4)CC3)C2)nn1C (centres undefined)	i	i	-7	i	i	i	i	i
Cc1[nH]n(-c2ccc(Br)cc2)c(=O)c1/C=N/NC(=O)c1ccccc1	i	i	-9	i	i	i	i	i
Cc1ccc(OCc2nc(-c3ccccc3)no2)c(C)c1	i	i	-6	i	i	i	i	40%*
O=C(Cc1ccccn1)c1ccc(Cl)cc1	i	i	-8	i	i	x	x	x
Cc1ccc(S(=O)(=O)c2nc(Nc3ccccc3)sc2Cl)cc1	i	i	-7	i	i	x	x	x
C[C@@H]1Cc2c(O)c(O)cc(O)c2C(=O)O1	i	i	-7	i	i	x	x	x
CC1(CCC(=O)N2CCCC(N3CCN(c4cccc(C(F)(F)F)c4)CC3)C2)CC1 (centres undefined)	i	i	-17	i	i	i	i	i
